Laboratory results: article PMC4325620 (Memórias do Instituto Oswaldo Cruz, 2014)
Like-named read-outs stand apart in the source and are kept apart here.

Experiments:
[1] = tested on: intracellular amastigotes of Leishmania (Leishmania) amazonensis; type: cell-based, Leishmania (L.) amazonensis (IFLA/BR/1967/PH8); settings: for reduction of infection index: 72 h; for IC50: Peritoneal macrophage
How it was run: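 Resident peritoneal macrophages from 6-week-old female BALB/c mice, 1 x 10^5/well in RPMI-1640 with 10% FCS and gentamicin, 1 h at 37 °C, 5% CO2. Infected with promastigotes (1 x 10^6/well), 4 h at 35 °C. Extract 50-12.5 µg/mL (24, 48, 72 h) or isolated compounds (72 h) at 35 °C. Giemsa staining; 200 cells counted per replicate. Infection index = % infected macrophages × mean amastigotes per macrophage. IC50 by non-linear dose-response regression.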

[2] = tested on: fibroblast cells (NIH/3T3); assay: Cytotoxicity assay; type: cell-based, murine; settings: for IC50: Mus musculus, NIH3T3, 48 h; for NIH/3T3 SI (selectivity index): SI = IC50 mammalian cell/IC50 amastigotes (µg/mL)
How it was run: (§1)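 Cells exposed 48 h at 37 °C, 5% CO2, to four concentrations (0.25-250 µg/mL) in triplicate. Amphotericin B reference (0.025-25 µg/mL); DMSO vehicle control. SRB read-out: fixation in cold 20% TCA, 30 min at 4 °C; 0.1% SRB in 1% acetic acid, 30 min; dye solubilised in 10 mM Trizma; OD 540 nm. IC50 by non-linear regression. SI = mammalian-cell IC50 / amastigote IC50.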

[3] = tested on: Murine macrophages (J774.A1); assay: Cytotoxicity assay; type: cell-based; settings: for IC50: Mus musculus, J774.A1, 48 h; for J774.A1 SI (selectivity index): SI = IC50 mammalian cell/IC50 amastigotes (µg/mL)
How it was run: as §1

[4] = tested on: NO production by L. amazonensis infected cells; assay: Nitric oxide; type: cell-based, BALB/c mice; settings: for NO production: vs untreated infected cells; for production of nitric oxide (NO): treated infected cells, concentration not given
How it was run: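 Supernatants were taken from infected BALB/c peritoneal macrophages treated as in the amastigote assay. Nitrite was quantified against a sodium nitrite standard curve (1-10 µM in RPMI). Results are mean ± SD, compared with untreated infected cells by Student's t test.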

[5] = tested on: axenic amastigotes of Leishmania donovani; settings: ref Weniger et al. 2006, Kunert et al. 2008; cited from earlier work
[6] = tested on: promastigotes of Leishmania donovani; settings: ref Camacho et al. 2000; cited from earlier work
[7] = read-out: Intracellular amastigotes IC50
[8] = read-out: Intracellular amastigotes IC50 (µM)

IC50 [1, 7]	IC50 [1, 8]	SMILES	reduction of infection index ([1]; all concentrations tested, compared to the control)	reduction of infection index ([1]; highest concentration (3 µg/mL))	IC50 ([2]; read-out: NIH/3T3 IC50)	IC50 ([2]; read-out: NIH/3T3 IC50 (µM))	NIH/3T3 SI (selectivity index) [2]	IC50 ([3]; read-out: J774.A1 IC50)	IC50 ([3]; read-out: J774.A1 IC50 (µM))	J774.A1 SI (selectivity index) [3]	NO production ([4]; 0.75 µg/mL, 72 h, p < 0.01)	NO production ([4]; 1.5 µg/mL, 72 h, p < 0.05)	production of nitric oxide (NO) [4]	activity on axenic amastigotes [5]	activity on promastigotes [6]	reduction of infection index ([1]; 12.5 µg/mL)	NO release ([4]; highest concentration tested, 72 h)
0.1 µg/mL	0.2 µM	O=c1cc(-c2ccc(O)c(-c3c(O)cc(O)c4c(=O)cc(-c5ccc(O)cc5)oc34)c2)oc2cc(O)cc(O)c12 [Amentoflavone, amentoflavone]	greater than 90.6%	~100%	2.2 µg/mL	4 µM	22	3 µg/mL	5.5 µM	30	significantly lower	significantly lower	lower	not active	poor activity		
0.03 µg/mL	0.035 µM	C[C@@H]1[C@H](O)[C@@H](C)/C=C/C=C/C=C/C=C/C=C/C=C/C=C/[C@H](O[C@@H]2O[C@H](C)[C@@H](O)[C@H](N)[C@@H]2O)C[C@@H]2O[C@](O)(C[C@@H](O)C[C@@H](O)[C@H](O)CC[C@@H](O)C[C@@H](O)CC(=O)O[C@H]1C)C[C@H](O)[C@H]2C(=O)O [Amphotericin B, reference compound]			2.2 µg/mL	2.2 µM	73	4.3 µg/mL	4.7 µM	143.3							
2.8 µg/mL	5.3 µM	O=c1cc(-c2ccc(O)c(-c3c(O)cc4oc(-c5ccc(O)cc5)cc(=O)c4c3O)c2)oc2cc(O)cc(O)c12 [Robustaflavone, robustaflavone]			25.5 µg/mL	47.4 µM	9.1	3.1 µg/mL	5.7 µM	1.1			higher			90.8%	increased
